From PubChem
PostGolgi yeast: growth inhibition of a yeast mutant, post-Golgi transport screen; inhibition, % at 10 µM; hit rate 0.9% among 98,000; post-Golgi transport phenotypic cell assay;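 note: yeast cells grown in 1536-well plates; yeast grown about 18 h at 30C before absorbance read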
Cav32 inh: human Cav3.2 channel inhibition, primary screen | O95180 | Cav3.2-expressing cells, Fluo-4 calcium fluorescence FDSS; active compounds read low | AID 449739 | hit rate 4% among 100,000 | B-score at 10 µM;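 active = single-dose well whose peak fluorescence ratio is a statistical outlier from its plate by either plate-standardised score or position-corrected B-score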
Target sequence (O95180 whole entry, looked up): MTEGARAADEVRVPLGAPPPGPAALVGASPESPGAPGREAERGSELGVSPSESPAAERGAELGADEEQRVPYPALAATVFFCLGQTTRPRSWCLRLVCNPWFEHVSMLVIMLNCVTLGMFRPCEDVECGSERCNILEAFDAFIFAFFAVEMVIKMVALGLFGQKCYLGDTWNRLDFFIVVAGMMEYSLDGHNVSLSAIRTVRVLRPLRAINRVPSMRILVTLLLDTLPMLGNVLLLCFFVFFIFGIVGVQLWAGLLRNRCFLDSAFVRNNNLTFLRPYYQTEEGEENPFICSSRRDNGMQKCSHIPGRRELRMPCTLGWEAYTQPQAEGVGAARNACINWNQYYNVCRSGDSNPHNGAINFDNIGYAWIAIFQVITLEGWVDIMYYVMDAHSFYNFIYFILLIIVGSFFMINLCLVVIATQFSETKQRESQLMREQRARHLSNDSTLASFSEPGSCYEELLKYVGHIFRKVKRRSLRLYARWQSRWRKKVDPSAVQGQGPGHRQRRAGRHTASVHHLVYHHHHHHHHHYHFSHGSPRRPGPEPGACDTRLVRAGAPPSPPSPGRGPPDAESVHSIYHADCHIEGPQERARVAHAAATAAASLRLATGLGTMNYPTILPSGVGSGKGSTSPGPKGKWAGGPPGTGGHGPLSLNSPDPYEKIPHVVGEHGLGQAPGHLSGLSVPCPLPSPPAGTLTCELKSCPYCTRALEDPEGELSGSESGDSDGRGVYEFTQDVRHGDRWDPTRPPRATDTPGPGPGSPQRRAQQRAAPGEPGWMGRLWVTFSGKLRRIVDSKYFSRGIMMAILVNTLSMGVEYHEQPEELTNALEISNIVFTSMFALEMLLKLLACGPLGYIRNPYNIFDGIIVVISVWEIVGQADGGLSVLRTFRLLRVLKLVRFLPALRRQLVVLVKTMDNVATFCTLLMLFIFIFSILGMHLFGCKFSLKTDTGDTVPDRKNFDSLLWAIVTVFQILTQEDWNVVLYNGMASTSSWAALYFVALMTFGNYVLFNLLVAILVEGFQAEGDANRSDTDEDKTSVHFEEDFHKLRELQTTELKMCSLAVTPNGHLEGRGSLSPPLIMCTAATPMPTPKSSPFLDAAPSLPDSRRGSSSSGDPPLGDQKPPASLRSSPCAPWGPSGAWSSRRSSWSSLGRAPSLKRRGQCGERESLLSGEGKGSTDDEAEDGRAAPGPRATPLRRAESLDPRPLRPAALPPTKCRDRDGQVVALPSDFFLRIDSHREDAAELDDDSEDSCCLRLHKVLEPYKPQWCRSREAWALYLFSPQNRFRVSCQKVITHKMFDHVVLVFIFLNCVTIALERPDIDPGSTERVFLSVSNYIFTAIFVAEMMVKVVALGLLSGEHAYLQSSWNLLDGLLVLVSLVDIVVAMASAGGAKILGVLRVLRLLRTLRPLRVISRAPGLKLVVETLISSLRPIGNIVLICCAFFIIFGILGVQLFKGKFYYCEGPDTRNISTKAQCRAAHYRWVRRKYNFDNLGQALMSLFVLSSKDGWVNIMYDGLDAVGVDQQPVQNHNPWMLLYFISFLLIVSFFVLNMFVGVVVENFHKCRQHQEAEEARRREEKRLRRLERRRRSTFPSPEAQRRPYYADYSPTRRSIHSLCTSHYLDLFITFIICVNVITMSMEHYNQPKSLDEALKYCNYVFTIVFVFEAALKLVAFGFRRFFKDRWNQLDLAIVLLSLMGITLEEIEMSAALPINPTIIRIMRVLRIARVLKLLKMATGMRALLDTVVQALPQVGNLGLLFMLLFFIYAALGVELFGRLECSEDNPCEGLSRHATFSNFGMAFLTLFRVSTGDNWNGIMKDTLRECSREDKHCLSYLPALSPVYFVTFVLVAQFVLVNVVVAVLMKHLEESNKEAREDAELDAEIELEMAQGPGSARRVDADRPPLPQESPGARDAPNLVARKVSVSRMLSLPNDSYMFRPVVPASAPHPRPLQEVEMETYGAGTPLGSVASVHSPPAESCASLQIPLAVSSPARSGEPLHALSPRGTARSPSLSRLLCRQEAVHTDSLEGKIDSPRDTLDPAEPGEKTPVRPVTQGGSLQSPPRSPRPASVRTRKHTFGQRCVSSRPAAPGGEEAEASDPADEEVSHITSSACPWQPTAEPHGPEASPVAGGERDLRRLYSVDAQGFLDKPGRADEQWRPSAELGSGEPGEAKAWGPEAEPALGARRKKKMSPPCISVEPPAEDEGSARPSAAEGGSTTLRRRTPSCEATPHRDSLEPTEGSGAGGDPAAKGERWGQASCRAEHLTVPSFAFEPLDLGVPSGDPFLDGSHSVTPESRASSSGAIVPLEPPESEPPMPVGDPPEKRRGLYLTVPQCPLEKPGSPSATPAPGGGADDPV
Ecoli tolC: E. coli tolC mutant growth inhibition | E. coli BW25113 tolC mutant growth, OD615 | growth inhibition, % at 10 µM (by protocol) | hit rate 2.2% among 65,000;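 active = growth inhibition at or above a cutoff equal to the mean over every tested compound plus 3 SD, cut at about 60% in these data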;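 note: growth measured after 20 h incubation at 37 °C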
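Test system: tolC-deleted E. coli BW25113 | Medium: LB with kanamycin 50 µg/mL | Compound dosing: Single concentration, 10 µM final per compound | Schedule: 37 °C, 20 h exposure | Measured by: OD at 615 nm | Evaluation: Percent growth inhibition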
E coli WT exp: E. coli BW25113 growth inhibition, expanded screen. OD600 absorbance. growth inhibition, % at 100 µM. hit rate 0.15% among 98,000;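 active = growth inhibition above about 50% at one test dose, limit read from the data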;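 note: growth measured after 20 h incubation at 37 °C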
PostGolgi ctrl: yeast control strain growth, post-Golgi counter-screen. efflux-deficient yeast background strain, growth absorbance A615, 16 h. inhibition, % at 10 µM. hit rate 5% among 98,000
The depositor's hits bear a star. Only some compounds are listed: those with a hit (about 8.4% of all), similar ones and a draw of the others. Cut-off read from the data, not from the text of the source, unless noted: active = inhibition above about 30%; inactive = the rest.

For CCCCCCn1c(N)c(C(=O)NCCN2CCOCC2)c2nc3ccccc3nc21 the results were PostGolgi yeast 1, Cav32 inh -0.94, Ecoli tolC 76*, E coli WT exp 3 and PostGolgi ctrl 28.
Screening COCC(C)OC(=O)c1c(N)n(Cc2ccco2)c2nc3ccccc3nc12 (centres undefined) returned PostGolgi yeast 11, Cav32 inh -1.2, Ecoli tolC 10, E coli WT exp 2 and PostGolgi ctrl 8.
Screening CCC(=O)c1cn(Cc2ccc(C#N)cc2)c2ccccc12 returned PostGolgi yeast 0, Cav32 inh -2.1, E coli WT exp -6 and PostGolgi ctrl 16.
`O=C(O)[C@H]1C[C@@H]1[C@H](NP(=O)(c1ccccc1)c1ccccc1)c1ccccc1` gave Cav32 inh -1.6.
Screening O=C1C2CCCN2C(c2cccs2)N1c1ccccn1 (centres undefined) returned PostGolgi yeast 0, Cav32 inh 0.17, Ecoli tolC -11, E coli WT exp 10 and PostGolgi ctrl -11.
Screening Cc1ccc(Cn2nnnc2CN2CCC(n3nnc4cc(C)ccc43)CC2)cc1 returned PostGolgi yeast -3, Cav32 inh -3, Ecoli tolC 27, E coli WT exp -2 and PostGolgi ctrl 29.
For FC(F)(F)c1ccc2c(c1)nnn2C1CCN(Cc2nnnn2Cc2ccccc2)CC1 the results were PostGolgi yeast 4, Ecoli tolC 63*, E coli WT exp -26 and PostGolgi ctrl 14.
Cc1ccccc1-n1c(C)nc2sccc2c1=O was read as PostGolgi yeast -5, Cav32 inh 0.87, E coli WT exp 4 and PostGolgi ctrl 8.
For COC(=O)C1=C(N)Oc2c(c(=O)oc3ccccc23)C1c1cccnc1 (centres undefined) the results were PostGolgi yeast 7, Cav32 inh 1.4, E coli WT exp -6 and PostGolgi ctrl 1.
`C=CP(=O)(O)c1ccccc1` gave PostGolgi yeast 1, Cav32 inh 0.37, Ecoli tolC -13, E coli WT exp 1 and PostGolgi ctrl 0.
`CC(=O)N(C)CC#CCN1CCCC(CO)C1` (centres undefined) gave Cav32 inh 0.58.
For CCOC(=O)C(O)(c1ccc(N(CC)S(=O)(=O)c2ccccc2)cc1)C(F)(F)F (centres undefined) the results were PostGolgi yeast 5, Cav32 inh -5.1*, Ecoli tolC 52, E coli WT exp -2 and PostGolgi ctrl 39*.
CN1C(=O)N(C)C(=O)C2(Cc3c(nc4ccccn4c3=O)N3CCC(Cc4ccccc4)CC32)C1=O (centres undefined) was read as Ecoli tolC 20.
Screening COC(=O)C1=C(c2cc3ccccc3s2)C[C@@H]2CC[C@H]1N2C(=O)N1CCOCC1 returned Cav32 inh 0.81.
O=c1cccc2n1CC1CC2CN(Cc2cccc(Cl)c2Cl)C1 (centres undefined) was read as PostGolgi yeast 5, Cav32 inh -4.8, Ecoli tolC 33, E coli WT exp 14 and PostGolgi ctrl 16.
CCOC(=O)C(O)(c1ccc(N(CC)C(=O)OC)cc1)C(F)(F)F (centres undefined) was read as PostGolgi yeast -11, Cav32 inh 0.29, Ecoli tolC 6, E coli WT exp 2 and PostGolgi ctrl 2.
CCOC(=O)c1c(N)n(Cc2ccco2)c2nc3ccccc3nc12 was read as PostGolgi yeast 11, Cav32 inh -1.2, Ecoli tolC 8, E coli WT exp 7 and PostGolgi ctrl 47*.
CN1C(=O)/C(=C/c2cccn2-c2ccc3ccccc3c2)C(=O)NC1=S was read as PostGolgi yeast 98*, Cav32 inh 0.39, E coli WT exp -13 and PostGolgi ctrl 4.
Screening O=C(Nc1ccc(Cl)cc1)Nc1nccs1 returned PostGolgi yeast 3, Cav32 inh -2.1, E coli WT exp 13 and PostGolgi ctrl 11.
For COCCCNC(=O)c1c(NC(=O)c2ccccc2)n(Cc2ccccc2)c2nc3ccccc3nc12 the results were Cav32 inh -5.7*.
CCN1C[C@]2(CO)CC[C@H](OC)[C@@]34C5C[C@H]6[C@H](OC)C5[C@](O)(C[C@H]6OC)[C@@H](C(OC)C23)[C@@H]14 (some centres undefined) was read as Cav32 inh -0.39.
For O=c1[nH]c(=S)n(CCC2=CCCCC2)c(O)c1C=NC1CCN(Cc2ccccc2)CC1 the results were PostGolgi yeast 37*, Cav32 inh -0.89, E coli WT exp -2 and PostGolgi ctrl 94*.
`CN(C)[C@@H]1C(=O)C(C(N)=O)=C(O)[C@@]2(O)C(=O)C3=C(O)c4c(O)cccc4[C@@](C)(O)[C@H]3[C@H](O)[C@@H]12` gave Cav32 inh -3.7* and Ecoli tolC 9.
`CC(C)CCOC(=O)c1c(N)n(CC2CCCO2)c2nc3ccccc3nc12` (centres undefined) gave PostGolgi yeast 10, Cav32 inh -2.2, Ecoli tolC 60*, E coli WT exp -2 and PostGolgi ctrl 13.
For O=C(Cn1ncc2c3ccccc3n(Cc3cccc(Cl)c3)c2c1=O)N1CCC2(CC1)OCCO2 the results were PostGolgi yeast 2, Cav32 inh -11*, Ecoli tolC 45, E coli WT exp -17 and PostGolgi ctrl 18.
`CCOC(=O)N(CC)c1ccc(C(O)(C(=O)OCC)C(F)(F)F)cc1` (centres undefined) gave PostGolgi yeast 1, Cav32 inh -1.3, Ecoli tolC 10, E coli WT exp 1 and PostGolgi ctrl -5.
Screening Cc1ccc(C(c2nnnn2Cc2ccccc2)N2CC=C(c3ccc(F)cc3)CC2)cc1 (centres undefined) returned PostGolgi yeast 4, Cav32 inh -3.2*, E coli WT exp -14 and PostGolgi ctrl 1.
Screening O=P(Nc1ccccc1Cl)(c1ccccc1)c1nc2c(s1)CCCC2 (centres undefined) returned PostGolgi yeast 8, Cav32 inh -5.9*, E coli WT exp 10 and PostGolgi ctrl 33*.
Cc1cccn2c(=O)c3c(nc12)N1CCC(Cc2ccccc2)CC1C1(C3)C(=O)N(C)C(=O)N(C)C1=O (centres undefined) was read as PostGolgi yeast -4, Cav32 inh -1.1, Ecoli tolC 67*, E coli WT exp -2 and PostGolgi ctrl 23.
Screening CCCC1(CCC)C(=O)NC(=NCc2ccccc2)NC1=O returned PostGolgi yeast -6, Ecoli tolC -12, E coli WT exp 2 and PostGolgi ctrl 1.
Screening COc1cc2[nH]c(=O)n(-c3ccccc3)c(=O)c2cc1OC returned PostGolgi yeast 31*, Cav32 inh 0.29, Ecoli tolC -15, E coli WT exp -10 and PostGolgi ctrl 1.
CC(C)C(=O)c1cn(Cc2ccccc2C#N)c2ccccc12 was read as PostGolgi yeast 3, Cav32 inh -5.6*, Ecoli tolC 56, E coli WT exp -17 and PostGolgi ctrl 13.
